From ChEMBL document CHEMBL3098054, “The synthesis of novel taxoids for oral administration” (Bioorg Med Chem, 2014)

Key:
[1] = Apparent permeability from apical to basolateral side in human Caco2 cells at 10 uM after 90 mins by LC-MS/MS analysis; format: ADME, cell-based, Caco-2; conditions: Caco-2
MCF7 [2] = assay: Cytotoxicity against human MCF7 cells after 72 hrs by MTT assay; format: functional, cell-based; conditions: MCF7, 72 h
In short: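 MCF-7 cells exposed to compound for 72 h and read by MTT. At least six replicate wells per assay, run on three separate occasions. IC₅₀ given as mean with standard deviation.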

HL-60 = assay: Cytotoxicity against human HL60 cells at 1 uM after 72 hrs by MTT assay; format: functional; conditions: HL-60, 72 h, read-out: GI
In short: (§1)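 Cells plated at 2000–5000/well, attached overnight at 37 °C. DMSO stocks (100 mM) serially diluted in medium to a final 1 µM, tested in duplicate wells. Exposure 72 h at 37 °C, 5% CO₂. MTT (5 mg/mL, 10 µL) added for 4 h. Lysis in 10% SDS / 5% isopropanol / 0.012 N HCl, then OD read at 580–680 nm.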

DU-145 = assay: Cytotoxicity against human DU145 cells at 1 uM after 72 hrs by MTT assay; format: functional; conditions: DU-145, 72 h, read-out: GI; in short: as §1
HT-29 = assay: Cytotoxicity against human HT-29 cells at 1 uM after 72 hrs by MTT assay; format: functional; conditions: HT-29, 72 h, read-out: GI; in short: as §1
A-375 = assay: Cytotoxicity against human A375 cells at 1 uM after 72 hrs by MTT assay; format: functional; conditions: A-375, 72 h, read-out: GI
In short: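 Cells plated at 2000–5000/well, attached overnight at 37 °C. DMSO stocks (100 mM) serially diluted in medium to a final 1 µM, tested in duplicate wells. MTT (5 mg/mL, 10 µL) added for 4 h. Lysis in 10% SDS / 5% isopropanol / 0.012 N HCl, then OD read at 580–680 nm.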

MCF7 [3] = assay: Cytotoxicity against human MCF7 cells at 1 uM after 72 hrs by MTT assay; format: functional; conditions: MCF7, 72 h, read-out: GI; in short: as §1
NCI-H460 = assay: Cytotoxicity against human NCI-H460 cells at 1 uM after 72 hrs by MTT assay; format: functional; conditions: NCI-H460, 72 h, read-out: GI; in short: as §1
HeLa = assay: Cytotoxicity against human HeLa cells at 1 uM after 72 hrs by MTT assay; format: functional; conditions: read-out: GI; in short: as §1
A2780 = assay: Cytotoxicity against human A2780 cells at 1 uM after 72 hrs by MTT assay; format: functional; conditions: A2780, 72 h, read-out: GI; in short: as §1

Q: For `COC(=O)O[C@H]1C(=O)[C@]2(C)[C@@H](OC)C[C@H]3OC[C@@]3(OC(C)=O)[C@H]2[C@H](OC(=O)c2ccccc2)[C@]23OC(=O)O[C@H]2[C@H](OC(=O)[C@H](O)[C@@H](NC(=O)OC(C)(C)C)c2ccccc2)C(C)=C1C3(C)C`, which Papp A→B at 1.5 h, 10 µM [1] is on record?
A: < 1.43 ×10⁻⁶ cm/s

Q: What about the IC50 (MCF7 [2]) of the same molecule?
A: 3.24 nM

Q: Which Papp A→B at 1.5 h, 10 µM [1] does the source give for `CO[C@H]1C[C@H]2OC[C@@]2(OC(C)=O)[C@H]2[C@H](OC(=O)c3ccccc3)[C@]3(O)C[C@H](OC(=O)[C@H](O)[C@@H](NC(=O)c4ccccc4)c4ccccc4)C(C)=C([C@@H](OC(=O)N(C)C)C(=O)[C@]12C)C3(C)C` here?
A: 2.94 ×10⁻⁶ cm/s

Q: And the inhibition of growth at 1 µM (HL-60)?
A: 97.5%

Q: And the inhibition of growth at 1 µM (DU-145)?
A: 87.1%

Q: What about the inhibition of growth at 1 µM (HT-29) of the same molecule?
A: 87.9%

Q: What about the inhibition of growth at 1 µM (A-375) of the same molecule?
A: 87.7%

Q: What about the inhibition of growth at 1 µM (MCF7 [3]) of the same molecule?
A: 85.7%

Q: What about the inhibition of growth at 1 µM (NCI-H460) of the same molecule?
A: 86.5%

Q: And the inhibition of growth at 1 µM (HeLa)?
A: 102%

Q: What about the inhibition of growth at 1 µM (A2780) of the same molecule?
A: 96.3%

Q: Which Papp A→B at 1.5 h, 10 µM [1] does the source give for `CO[C@H]1C(=O)[C@]2(C)[C@@H](OC(=O)N(C)C)C[C@H]3OC[C@@]3(OC(C)=O)[C@H]2[C@H](OC(=O)c2ccccc2)[C@]23OC(=O)O[C@H]2[C@H](OC(=O)[C@H](O)[C@@H](NC(=O)OC(C)(C)C)c2ccccn2)C(C)=C1C3(C)C` here?
A: 2.46 ×10⁻⁶ cm/s

Q: What about the IC50 (MCF7 [2]) of the same molecule?
A: 18.2 nM

Q: With `CC[C@H]1OC(=O)[C@H](C)[C@@H](O[C@H]2C[C@@](C)(OC)[C@@H](O)[C@H](C)O2)[C@H](C)[C@@H](O[C@@H]2O[C@H](C)C[C@H](N(C)C)[C@H]2O)[C@](C)(O)C[C@@H](C)C(=O)[C@H](C)[C@@H](O)[C@]1(C)O` [ERYTHROMYCIN] as the molecule, how does the Papp A→B at 1.5 h, 10 µM [1] read?
A: 0.58 ×10⁻⁶ cm/s

Q: Which Papp A→B at 1.5 h, 10 µM [1] does the source give for `CO[C@H]1C(=O)[C@]2(C)CC[C@H]3OC[C@@]3(OC(C)=O)[C@H]2[C@H](OC(=O)c2ccccc2)[C@]2(O)C[C@H](OC(=O)[C@H](O)[C@@H](NC(=O)OC(C)(C)C)c3ccccc3)C(C)=C1C2(C)C` here?
A: 3.64 ×10⁻⁶ cm/s

Q: What about the IC50 (MCF7 [2]) of the same molecule?
A: 3.33 nM

Q: And the inhibition of growth at 1 µM (HeLa)?
A: 101%

Q: For `CO[C@H]1C[C@H]2OC[C@@]2(OC(C)=O)[C@H]2[C@H](OC(=O)c3ccccc3)[C@]34OC(=O)O[C@H]3[C@H](OC(=O)[C@H](O)[C@@H](NC(=O)OC(C)(C)C)c3ccccn3)C(C)=C([C@@H](OC(=O)N(C)C)C(=O)[C@]12C)C4(C)C`, which Papp A→B at 1.5 h, 10 µM [1] is on record?
A: 4.68 ×10⁻⁶ cm/s

Q: What about the IC50 (MCF7 [2]) of the same molecule?
A: 14.3 nM

Q: For `COC(=O)O[C@H]1C[C@H]2OC[C@@]2(OC(C)=O)[C@H]2[C@H](OC(=O)c3ccccc3)[C@]34OC(=O)O[C@H]3[C@H](OC(=O)[C@H](O)[C@@H](NC(=O)OC(C)(C)C)c3ccccc3)C(C)=C([C@@H](OC)C(=O)[C@]12C)C4(C)C`, which Papp A→B at 1.5 h, 10 µM [1] is on record?
A: 3.93 ×10⁻⁶ cm/s

Q: And the IC50 (MCF7 [2])?
A: 3.84 nM

Q: Which results are given for `CO[C@H]1C(=O)[C@]2(C)[C@@H](OC(=O)N(C)C)C[C@H]3OC[C@@]3(OC(C)=O)[C@H]2[C@H](OC(=O)c2ccccc2)[C@]23OC(=O)O[C@H]2[C@H](OC(=O)[C@H](O)[C@@H](NC(=O)OC(C)(C)C)c2ccccc2)C(C)=C1C3(C)C`?
A: Papp A→B at 1.5 h, 10 µM [1]: < 1.67 ×10⁻⁶ cm/s; IC50 (MCF7 [2]): 15.4 nM; inhibition of growth at 1 µM (HL-60): 97.5%; inhibition of growth at 1 µM (DU-145): 90.7%; inhibition of growth at 1 µM (HT-29): 87.4%; inhibition of growth at 1 µM (A-375): 93.1%; inhibition of growth at 1 µM (MCF7 [3]): 84.7%; inhibition of growth at 1 µM (NCI-H460): 86.2%; inhibition of growth at 1 µM (HeLa): 100%; inhibition of growth at 1 µM (A2780): 95.9%

Q: What does the source list for `CO[C@H]1C(=O)[C@]2(C)[C@@H](OC)C[C@H]3OC[C@@]3(OC(C)=O)[C@H]2[C@H](OC(=O)c2ccccc2)[C@]23OC(=O)O[C@H]2[C@H](OC(=O)[C@H](O)[C@@H](NC(=O)c2ccccc2)c2ccccc2)C(C)=C1C3(C)C`?
A: Papp A→B at 1.5 h, 10 µM [1]: 1.48 ×10⁻⁶ cm/s; IC50 (MCF7 [2]): 6.93 nM; inhibition of growth at 1 µM (HL-60): 96.6%; inhibition of growth at 1 µM (DU-145): 87.8%; inhibition of growth at 1 µM (HT-29): 89.4%; inhibition of growth at 1 µM (A-375): 90.8%; inhibition of growth at 1 µM (MCF7 [3]): 96%; inhibition of growth at 1 µM (NCI-H460): 87.9%; inhibition of growth at 1 µM (HeLa): 101%; inhibition of growth at 1 µM (A2780): 96.7%

Q: Which results are given for `CO[C@H]1C(=O)[C@]2(C)[C@@H](OC)C[C@H]3OC[C@@]3(OC(C)=O)[C@H]2[C@H](OC(=O)c2ccccc2)[C@]23OC(=O)O[C@H]2[C@H](OC(=O)[C@H](O)[C@H](CC(C)C)NC(=O)OC(C)(C)C)C(C)=C1C3(C)C`?
A: Papp A→B at 1.5 h, 10 µM [1]: 2.57 ×10⁻⁶ cm/s; IC50 (MCF7 [2]): 4.04 nM
